# Reference: ChEMBL document CHEMBL1649578, “Biofilm formation and effect of caspofungin on biofilm structure of Candida species bloodstream isolates” (2009)
# Active and inactive are the calls of the source. No cut-off for these calls is given here.
# Tests used:
# Candida tropicalis [1] = test: Antifungal activity against Candida tropicalis isolate CT8 biofilm assessed as change in cellular morphology at 128 ug/ml after 48 hrs by scanning electron microscopy; format: functional, organism-based
# In short: (§1)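 Silicone disks preconditioned 24 h at 37°C in heat-inactivated human serum, seeded with 1 × 10^6 CFU/ml in MOPS-buffered RPMI 1640 (pH 7.0), 1.5 h attachment at 37°C with shaking, then grown 24 h. Washed biofilms exposed to 1.0, 16 or 128 μg/ml caspofungin in RPMI 1640, 48 h at 35°C on a rocker. Untreated controls in RPMI only. Fixed in 5% glutaraldehyde/cacodylate (pH 6.2), ethanol-dehydrated, HMDS air-dried, examined by SEM. Run in triplicate.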
# Candida parapsilosis [2] = test: Antifungal activity against Candida parapsilosis isolate CP1 biofilm after 48 hrs by XTT assay; format: functional; details: Lodderomyces parapsilosis, isolate CP1, 48 h
# In short: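 Biofilms on serum-preconditioned silicone disks in MOPS-buffered RPMI 1640 (pH 7.0), grown 24 h, PBS-washed, then challenged 48 h at 35°C on a rocker with ten doubling caspofungin dilutions, 0.25–128 μg/ml. Metabolic activity read by XTT-menadione reduction, 2 h at 37°C, A490. SMIC taken as the concentration giving 50% reduction in metabolic activity versus drug-free control. Triplicate.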
# Candida tropicalis [3] = test: Antifungal activity against Candida tropicalis isolate CT8 biofilm assessed as viable fungal count per cm2 of silicone disk at 32 ug/ml after 48 hrs […]; format: functional
# In short: (§2)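 Biofilms grown on serum-preconditioned silicone disks in RPMI 1640 for 24 h, PBS-washed, then exposed 48 h at 35°C on a rocker to caspofungin doubling dilutions spanning 0.25–128 μg/ml. Disks washed and sonicated/vortexed in PBS to release cells. Suspensions diluted in Butterfield buffer and plated on Sabouraud dextrose agar. Viable counts from three disks averaged as CFU/cm2.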
# Candida albicans [4] = test: Antifungal activity against Candida albicans isolate CA4 biofilm assessed as viable fungal count per cm2 of silicone disk at 4 ug/ml after 48 hrs […]; format: functional; in short: as §2
# Candida parapsilosis [5] = test: Antifungal activity against Candida parapsilosis isolate CP1 biofilm assessed as viable fungal count per cm2 of silicone disk at 4 ug/ml after 48 hrs […]; format: functional; in short: as §2
# Candida albicans [6] = test: Antifungal activity against Candida albicans isolate CA4 biofilm assessed as appearance of collapsed blastospore at 1 ug/ml after 48 hrs by scanning electron microscopy; format: functional, organism-based; in short: as §1
# Candida parapsilosis [7] = test: Ratio of SMIC for Candida parapsilosis isolate CP1 biofilm to MIC for Candida parapsilosis isolate CP1 planktonic cells; format: functional
# Candida tropicalis [8] = test: Antifungal activity against Candida tropicalis isolate CT8 planktonic cells after 48 hrs by broth microdilution method; format: functional; details: isolate CT8, 48 h
# In short: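 CLSI broth microdilution in RPMI 1640; isolate plated on Sabouraud dextrose agar 24 h at 37°C. Drug stock in sterile saline diluted in RPMI, 16 to 0.0625 μg/ml tested. MIC read at 48 h as lowest concentration giving significant turbidity reduction versus control well.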
# Candida albicans [9] = test: Antifungal activity against Candida albicans isolate CA4 biofilm after 48 hrs by XTT assay; format: functional; details: isolate CA4, 48 h
# In short: (§3)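 Biofilms of clinical bloodstream isolates grown 24 h in RPMI 1640 (MOPS, pH 7.0) on human-serum-preconditioned silicone disks, after 1.5 h attachment at 37°C from 1 × 10^6 CFU/ml. Washed disks exposed 48 h at 35°C on rocker to 10 doubling dilutions, 0.25–128 μg/ml. XTT-menadione reduction 2 h at 37°C, A490; concentration giving 50% reduction of metabolic activity vs drug-free control; triplicate.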
# Candida tropicalis [10] = test: Antifungal activity against Candida tropicalis isolate CT8 biofilm assessed as viable fungal count per cm2 of silicone disk at 0.5 ug/ml after 48 hrs […]; format: functional; in short: as §2
# Candida parapsilosis [11] = test: Antifungal activity against Candida parapsilosis isolate CP1 biofilm assessed as viable fungal count per cm2 of silicone disk at 0.25 ug/ml after 48 hrs […]; format: functional; in short: as §2
# Candida albicans [12] = test: Antifungal activity against Candida albicans isolate CA4 biofilm assessed as viable fungal count per cm2 of silicone disk at 0.5 ug/ml after 48 hrs […]; format: functional; in short: as §2
# Candida albicans [13] = test: Antifungal activity against Candida albicans isolate CA4 biofilm assessed as viable fungal count per cm2 of silicone disk at 16 ug/ml after 48 hrs […]; format: functional; in short: as §2
# Candida tropicalis [14] = test: Antifungal activity against Candida tropicalis isolate CT8 biofilm after 48 hrs by XTT assay; format: functional; details: isolate CT8, 48 h; in short: as §3
# Candida parapsilosis [15] = test: Antifungal activity against Candida parapsilosis isolate CP1 biofilm assessed as viable fungal count per cm2 of silicone disk at 16 ug/ml after 48 hrs […]; format: functional; in short: as §2
# Candida parapsilosis [16] = test: Antifungal activity against Candida parapsilosis isolate CP1 biofilm assessed as viable fungal count per cm2 of silicone disk at 2 ug/ml after 48 hrs […]; format: functional; in short: as §2
# Candida parapsilosis [17] = test: Antifungal activity against Candida parapsilosis isolate CP1 biofilm assessed as viable fungal count per cm2 of silicone disk at 1 ug/ml after 48 hrs […]; format: functional; in short: as §2
# Candida tropicalis [18] = test: Antifungal activity against Candida tropicalis isolate CT8 biofilm assessed as viable fungal count per cm2 of silicone disk at 8 ug/ml after 48 hrs […]; format: functional; in short: as §2
# Candida tropicalis [19] = test: Antifungal activity against Candida tropicalis isolate CT8 biofilm assessed as viable fungal count per cm2 of silicone disk at 128 ug/ml after 48 hrs […]; format: functional; in short: as §2
# Candida albicans [20] = test: Antifungal activity against Candida albicans isolate CA4 biofilm assessed as assessed as decrease in preformed fungal biofilm formation at 128 ug/ml after 48 hrs by scanning electron microscopy; format: functional, organism-based; in short: as §1
# Candida albicans [21] = test: Antifungal activity against Candida albicans isolate CA4 biofilm assessed as viable fungal count per cm2 of silicone disk at 1 ug/ml after 48 hrs […]; format: functional; in short: as §2
# Candida parapsilosis [22] = test: Antifungal activity against Candida parapsilosis isolate CP1 biofilm assessed as change in cellular morphology at 16 ug/ml after 48 hrs by scanning electron microscopy; format: functional, organism-based; in short: as §1
# Candida tropicalis [23] = test: Antifungal activity against Candida tropicalis isolate CT8 biofilm assessed as appearance of collapsed cell wall at 1 ug/ml after 48 hrs by scanning electron microscopy; format: functional, organism-based; in short: as §1
# Candida parapsilosis [24] = test: Antifungal activity against Candida parapsilosis isolate CP1 biofilm assessed as viable fungal count per cm2 of silicone disk at 64 ug/ml after 48 hrs […]; format: functional; in short: as §2
structure (smiles),measurement,setting,value
CC[C@H](C)C[C@H](C)CCCCCCCCC(=O)N[C@H]1C[C@@H](O)[C@@H](NCCN)NC(=O)[C@@H]2[C@@H](O)CCN2C(=O)[C@H]([C@H](O)CCN)NC(=O)[C@H]([C@H](O)[C@@H](O)c2ccc(O)cc2)NC(=O)[C@@H]2C[C@@H](O)CN2C(=O)[C@H]([C@@H](C)O)NC1=O [CASPOFUNGIN],Activity,Candida tropicalis [1],inactive
same,MIC,Candida parapsilosis [2],4 µg/mL
same,log10cfu,Candida tropicalis [3],5.4
same,log10cfu,Candida albicans [4],5.3
same,log10cfu,Candida parapsilosis [5],5.1
same,Activity,Candida albicans [6],Active
same,Ratio,Candida parapsilosis [7],2
same,MIC,Candida tropicalis [8],0.0625 µg/mL
same,MIC,Candida albicans [9],0.5 µg/mL
same,log10cfu,Candida tropicalis [10],6.2
same,log10cfu,Candida parapsilosis [11],0
same,log10cfu,Candida albicans [12],3.4
same,log10cfu,Candida albicans [13],6.2
same,MIC,Candida tropicalis [14],0.25 µg/mL
same,log10cfu,Candida parapsilosis [15],4.5
same,log10cfu,Candida parapsilosis [16],0
same,log10cfu,Candida parapsilosis [17],0
same,log10cfu,Candida tropicalis [18],5.7
same,log10cfu,Candida tropicalis [19],3.3
same,Activity,Candida albicans [20],Active
same,log10cfu,Candida albicans [21],3.3
same,Activity,Candida parapsilosis [22],Active
same,Activity,Candida tropicalis [23],Active
same,log10cfu,Candida parapsilosis [24],3.6
